For 18 compounds, inhibition, IC50 and Activity results are on record in ChEMBL document CHEMBL1828624, “Synthesis and antioxidant activity of oxazolyl/thiazolylsulfonylmethyl pyrazoles and isoxazoles” (Eur J Med Chem, 2011).

As a reminder, the inhibition is the share of the control response that was lost under treatment. As usually defined, the IC50 is the concentration needed to halve the response being measured.

Common to all, as to format: functional
In assay [1] the test system is Radical scavenging activity. As to the kind of experiment: Antioxidant activity assessed as DPPH free radical scavenging activity at 50 ug/ml after 30 mins by spectrophotometric analysis relative to control. A digest of the protocol: (§1)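 Compounds in methanol at […] were mixed with 0.004% (w/v) methanolic DPPH. After 30 min at room temperature, absorbance was read at 517 nm against a blank. Percent inhibition was calculated from control (all reagents minus compound) and sample absorbances. Run in triplicate.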
(In general: The DPPH test is a chemical assay of radical scavenging.)

Assay [2] concerns Radical scavenging activity. Put plainly: Antioxidant activity assessed as DPPH free radical scavenging activity at 75 ug/ml after 30 mins by spectrophotometric analysis relative to control. Put shortly: as §1
The test system of assay [3] is Radical scavenging activity. As to the kind of experiment: Antioxidant activity assessed as DPPH free radical scavenging activity at 100 ug/ml after 30 mins by spectrophotometric analysis relative to control. A digest of the protocol:
as §1

In assay [4] the test system is Radical scavenging activity. Put plainly: Antioxidant activity assessed as DPPH free radical scavenging activity after 30 mins by spectrophotometric analysis. A digest of the protocol:
as §1

Assay [5] is described as follows: Antioxidant activity assessed as nitric oxide scavenging activity at 50 ug/ml after 150 mins by Griess method relative to control. Put shortly: (§2)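 NO was generated from sodium nitroprusside (10 mM) in phosphate buffer saline (0.2 M, pH 7.4). Compounds were added at […] and incubated 150 min at 25 °C. Percent scavenging was calculated from control (all reagents minus compound) and sample absorbances. Run in triplicate.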
Background: Nitrite, measured by Griess reagent, commonly stands in for NO production.

The nature of assay [6]: Antioxidant activity assessed as nitric oxide scavenging activity at 75 ug/ml after 150 mins by Griess method relative to control. A digest of the protocol:
as §2

The nature of assay [7]: Antioxidant activity assessed as nitric oxide scavenging activity at 100 ug/ml after 150 mins by Griess method relative to control. Put shortly: as §2
Assay [8] is described as follows: Antioxidant activity assessed as hydrogen peroxide scavenging activity at 50 ug/ml relative to control.
Assay [9] is described as follows: Antioxidant activity assessed as hydrogen peroxide scavenging activity at 75 ug/ml relative to control.
The nature of assay [10]: Antioxidant activity assessed as hydrogen peroxide scavenging activity at 100 ug/ml relative to control.

In brackets after ≈: the same amount, converted by molar mass. Activity calls are given as the source filed them. No cut-off for these calls is given here.

`Cc1ccc(C2CNN=C2S(=O)(=O)CC2=NCCO2)cc1` (stereo not given): the results for the inhibition in [1], in assay [2] and in [3] were 38.7%, 43.6% and 49.8%, respectively. Besides, in assay [4], the IC50 was 100.44 µg/mL (≈ 327 µM). The Activity in assay [5] was determined as 45.9%; in assay [6], 49.7%; in assay [7] it was 51.4%; in assay [8], 41.3%; in [9], 42.1%; in [10] it was 46.8%.
For the compound `O=S(=O)(CC1=NCCS1)c1c(-c2ccc(Cl)cc2)nn(-c2ccccc2)c1-c1ccc(Cl)cc1`, the inhibition entry in [1], in assay [2] and in [3] was “inactive” each time. In addition, the IC50 entry in [4] is listed as “Not Active”. The result in [5], in assay [6], in [7], in [8], in assay [9] and in assay [10] was inactive.
As for `O=S(=O)(CC1=NCCS1)c1c(-c2ccc(Cl)cc2)noc1-c1ccc(Cl)cc1`, the inhibition entry in assay [1], in assay [2] and in assay [3] was “inactive” in each case. In assay [4], the concentration for half-maximal inhibition (IC50) entry is “Not Active”. Moreover, the result in [5], in assay [6], in assay [7], in assay [8], in assay [9] and in [10] was inactive.
For `COc1ccc(C2=NN(c3ccccc3)C(c3ccc(C)cc3)C2S(=O)(=O)CC2=NCCS2)cc1` (stereo not given), the results for the inhibition in assay [1], in [2] and in assay [3] were 37.5%, 45.8% and 51.5%, respectively. Further, in assay [4], the IC50 is 97.04 µg/mL (≈ 192 µM). The Activity in assay [5] was 39.4%; in [6], 44.9%; in [7], 50.7%; in assay [8], 42.6%; in assay [9], 43.9%; in [10], 47.9%.
On to `Cc1ccc(C2CNN=C2S(=O)(=O)CC2=NCCS2)cc1` (stereo not given), for which the inhibition in assay [1] came to 40.9%; in [2], 44%; in assay [3], 48.2%. Also, the 50% inhibitory concentration (IC50) in assay [4] came out at 103.73 µg/mL (≈ 321 µM). Besides, the Activity in assay [5] was 43.1%; in assay [6], 48.6%; in [7], 52.1%; in assay [8] it was 39.8%; in [9], 42.2%; in assay [10], 45%.
In the case of `O=C1O[C@H]([C@@H](O)CO)C(O)=C1O` [ASCORBIC ACID], the inhibition came out at 77.2% in assay [1], 81% in assay [2] and 83.8% in [3]. Moreover, the IC50 in [4] was 59.65 µg/mL (≈ 339 µM). For the same compound, the Activity worked out at 78.2% in assay [5]; 81.5% in assay [6]; 82.8% in [7]; 77.7% in assay [8]; 79.3% in [9]; 83.2% in [10].
Consider `O=S(=O)(CC1=NCCO1)c1n[nH]cc1-c1ccccc1`, for which the values for the inhibition in assay [1], in assay [2] and in [3] were 50.1%, 54.3% and 60.8%, respectively. Also, the concentration for half-maximal inhibition (IC50) in assay [4] was 82.26 µg/mL (≈ 282 µM). Further, the Activity was found to be 50.6% in [5]; 54.7% in assay [6]; 57.5% in [7]; 53.3% in assay [8]; 55.6% in assay [9]; 58.5% in [10].
Regarding `O=S(=O)(CC1=NCCO1)C1C(c2ccc(Cl)cc2)=NN(c2ccccc2)C1c1ccc(Cl)cc1` (stereo not given), the inhibition entry in [1], in assay [2] and in [3] was “inactive” in each case. In addition, the IC50 result in [4] is given as “Not Active”. For the same compound, the result in [5], in assay [6], in [7], in [8], in assay [9] and in assay [10] was inactive.
On to `O=S(=O)(CC1=NCCO1)C1=NNCC1c1ccc(Cl)cc1` (stereo not given), for which the inhibition entry in assay [1], in [2] and in assay [3] was “inactive” each time. In addition, the half-inhibitory concentration (IC50) result in [4] was “Not Active”. The result in assay [5], in assay [6], in [7], in assay [8], in assay [9] and in assay [10] was inactive.
On to `O=S(=O)(CC1=NCCO1)C1C(c2ccccc2)=NOC1c1ccccc1` (stereo not given), for which the inhibition in assay [1] is 49.4%; in assay [2] it was 55.2%; in assay [3], 57.9%. Also, the 50% inhibitory concentration (IC50) in assay [4] amounted to 86.31 µg/mL (≈ 233 µM). Moreover, the Activity is 53.9% in assay [5]; 57.2% in assay [6]; 62.8% in assay [7]; 51.7% in assay [8]; 53.3% in [9]; 56.6% in [10].
As to `COc1ccc(-c2nn(-c3ccccc3)c(-c3ccc(C)cc3)c2S(=O)(=O)CC2=NCCS2)cc1`, the inhibition result in assay [1], in assay [2] and in assay [3] was “inactive” throughout. In addition, the concentration for half-maximal inhibition (IC50) result in assay [4] is “Not Active”. Further, the outcome in [5], in assay [6], in assay [7], in assay [8], in [9] and in assay [10] was inactive.
With `O=S(=O)(CC1=NCCO1)c1c(-c2ccccc2)noc1-c1ccccc1`, the inhibition in [1] came out at 61.6%; in assay [2], 65.8%; in assay [3], 72%. Besides, the 50% inhibitory concentration (IC50) in [4] was 69.47 µg/mL (≈ 189 µM). The Activity was 56.7% in [5]; 57.3% in [6]; 62.1% in assay [7]; 57.2% in assay [8]; 58.1% in [9]; 60.1% in assay [10].
Turning to `COc1ccc(-c2noc(-c3ccc(C)cc3)c2S(=O)(=O)CC2=NCCS2)cc1`, the inhibition entry in assay [1], in [2] and in assay [3] was “inactive” in each case. For the same compound, the concentration for half-maximal inhibition (IC50) result in assay [4] was “Not Active”. Moreover, the outcome in [5], in [6], in [7], in assay [8], in [9] and in [10] was inactive.
Take `O=S(=O)(CC1=NCCS1)C1C(c2ccc(Cl)cc2)=NOC1c1ccc(Cl)cc1` (stereo not given): the inhibition result in assay [1], in assay [2] and in assay [3] was “inactive” in each case. Moreover, the IC50 entry in [4] is given as “Not Active”. The result in assay [5], in assay [6], in assay [7], in [8], in assay [9] and in assay [10] was inactive.
On to `COc1ccc(-c2nn(-c3ccccc3)c(-c3ccc(C)cc3)c2S(=O)(=O)CC2=NCCO2)cc1`, for which the inhibition in assay [1] was determined as 65.5%; in assay [2], 67.6%; in [3] it was 70.3%. Besides, in [4], the half-maximal inhibitory concentration (IC50) amounted to 71.07 µg/mL (≈ 146 µM). Moreover, the Activity in assay [5] came out at 61.6%; in [6], 66.6%; in assay [7], 68.2%; in [8], 67.6%; in [9] it was 68.7%; in assay [10], 72.5%.
`O=S(=O)(CC1=NCCS1)C1C(c2ccc(Cl)cc2)=NN(c2ccccc2)C1c1ccc(Cl)cc1` (stereo not given): the inhibition result in assay [1], in [2] and in [3] was “inactive” each time. Besides, the IC50 entry in [4] is on record as “Not Active”. The result in assay [5], in assay [6], in assay [7], in assay [8], in [9] and in assay [10] was inactive.
As for `O=S(=O)(CC1=NCCS1)C1=NNCC1c1ccccc1` (stereo not given), the inhibition entry in assay [1], in [2] and in assay [3] was “inactive” in each case. Besides, the IC50 entry in assay [4] was “Not Active”. The result in assay [5], in assay [6], in assay [7], in assay [8], in assay [9] and in [10] was inactive.
On to `O=S(=O)(CC1=NCCO1)C1C(c2ccccc2)=NN(c2ccccc2)C1c1ccccc1` (stereo not given), for which the inhibition was determined as 48.2% in assay [1], 53.4% in [2] and 58% in [3]. For the same compound, the IC50 in assay [4] stood at 86.25 µg/mL (≈ 194 µM). Moreover, the Activity in [5] came to 46.7%; in assay [6] it was 51.4%; in assay [7] it was 57.9%; in [8] it was 44.4%; in assay [9], 45.5%; in assay [10], 48.1%.
